Measurements from article PMC4094269 (Journal of Medicinal Chemistry, 2014).
“Also recorded” adds a separate entry of the source.

How the values were obtained:
[1] = molecular target: PARP-1 (Homo sapiens, UniProt P09874); assay: PARP-1 inhibition assay; assay type: biochemical
[2] = Water solubility; assay type: physicochemical
[3] = system: wild-type DT40 cells; assay: DT40 cell viability; assay type: cell-based, Chicken; settings: 72 h, veliparib up to 10 μM
Summary of the method: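 Chicken DT40 B-cell lines from an academic lab. 200 cells per well, continuously exposed to a range of drug concentrations for 72 h, in triplicate. Viability read by ATP content: one-step luciferase reagent added, luminescence read after 5 min. Viability is the treated ATP level over untreated ATP level × 100, with untreated set to 100%. SD from n = 3.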

[4] = system: BRCA2-deficient DT40 cells; assay: DT40 cell viability; assay type: cell-based, Chicken; settings: 72 h
[5] = system: PARP-1-deficient DT40 cells; assay: DT40 cell viability; assay type: cell-based, Chicken; settings: 72 h, veliparib up to 10 μM

Chain of PARP-1 (P09874 whole entry): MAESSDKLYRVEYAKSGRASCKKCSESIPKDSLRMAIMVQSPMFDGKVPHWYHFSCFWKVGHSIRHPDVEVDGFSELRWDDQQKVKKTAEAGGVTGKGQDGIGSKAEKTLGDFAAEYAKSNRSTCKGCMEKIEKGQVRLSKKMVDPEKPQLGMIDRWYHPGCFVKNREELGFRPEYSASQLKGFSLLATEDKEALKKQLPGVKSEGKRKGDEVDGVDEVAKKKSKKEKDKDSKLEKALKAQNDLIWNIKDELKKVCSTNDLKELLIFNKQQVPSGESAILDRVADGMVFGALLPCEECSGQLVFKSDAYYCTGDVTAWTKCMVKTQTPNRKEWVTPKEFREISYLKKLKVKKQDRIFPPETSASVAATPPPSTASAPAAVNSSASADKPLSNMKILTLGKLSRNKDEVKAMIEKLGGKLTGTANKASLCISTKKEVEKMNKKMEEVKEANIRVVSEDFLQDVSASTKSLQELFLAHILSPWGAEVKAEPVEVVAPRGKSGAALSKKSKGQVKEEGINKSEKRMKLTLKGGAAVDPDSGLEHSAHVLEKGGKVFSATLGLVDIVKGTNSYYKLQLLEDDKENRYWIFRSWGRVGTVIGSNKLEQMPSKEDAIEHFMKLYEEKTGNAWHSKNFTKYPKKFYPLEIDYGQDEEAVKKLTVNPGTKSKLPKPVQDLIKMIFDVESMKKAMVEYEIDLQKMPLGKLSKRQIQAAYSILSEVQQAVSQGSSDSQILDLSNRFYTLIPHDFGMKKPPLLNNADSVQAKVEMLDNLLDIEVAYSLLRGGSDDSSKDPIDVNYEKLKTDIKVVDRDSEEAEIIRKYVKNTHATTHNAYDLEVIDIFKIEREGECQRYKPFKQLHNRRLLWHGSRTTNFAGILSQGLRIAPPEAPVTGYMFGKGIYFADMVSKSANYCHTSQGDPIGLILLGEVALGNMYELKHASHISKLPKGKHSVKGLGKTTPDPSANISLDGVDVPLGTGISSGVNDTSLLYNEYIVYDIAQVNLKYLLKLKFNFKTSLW

Compound `NC(=O)c1cc(F)cc2c1OCC2` [Compound 20, 5-Fluoro-2,3-dihydrobenzofuran-7-carboxamide] has a fold more potent ([1]; 20 vs initial lead 3) of about 5 fold.

In the case of `Cc1cc2c(c(C(N)=O)c1)OC(C)C2` (stereo not shown) [Compound 13b, 2,5-Dimethyl-2,3-dihydrobenzofuran-7-carboxamide], the “PARP-1 inhibition, result in words” value [1] is reported as “inactive”.

For `NC(=O)c1cccc2c1O/C(=C\c1cc(O)cc(O)c1)C2=O` [Compound 60, (Z)-2-(3′,5′-Dihydroxybenzylidene)-3-oxo-2,3-dihydrobenzofuran-7-carboxamide], the “PARP-1 inhibition, result in words” value [1] was “poor inhibition; also recorded: complete loss of potency”.

With `NC(=O)c1cccc2c1O/C(=C\c1ccccc1O)C2=O` [Compound 55, (Z)-2-(2′-Hydroxybenzylidene)-3-oxo-2,3-dihydrobenzofuran-7-carboxamide] the “PARP-1 inhibition, result in words” value [1] was “Poor inhibition”.

With `NC(=O)c1cccc2c1O/C(=C\c1ccc(OCC(=O)N3CCOCC3)cc1)C2=O` [Compound 68, (Z)-2-[4′-(2-Morpholin-4-yl-2-oxoethoxy)benzylidene]-3-oxo-2,3-dihydrobenzofuran-7-carboxamide] the “fold improvement in potency” value ([1]; 68 vs 65) was 9 fold.

For `NC(=O)c1cccc2c1O/C(=C\c1cc(O)ccc1O)C2=O` [Compound 61, (Z)-2-(2′,5′-Dihydroxybenzylidene)-3-oxo-2,3-dihydrobenzofuran-7-carboxamide], the “PARP-1 inhibition, result in words” value [1] was “poor inhibition; also recorded: complete loss of potency”.

For `COc1ccc(/C=C2\Oc3c(C(N)=O)cccc3C2=O)cc1` [Compound 54, (Z)-2-(4′-Methoxybenzylidene)-3-oxo-2,3-dihydrobenzofuran-7-carboxamide], the “fold reduced inhibitory activity” value ([1]; 54 vs 57) was 4 fold.

For `CC1Cc2c(N)ccc(C(N)=O)c2O1` (racemic) [rac-28, 4-Amino-2-methyl-2,3-dihydrobenzofuran-7-carboxamide], the “fold increase in inhibition” value ([1]; rac-28 vs rac-13a) was 2 fold.

For `CN1CCN(CCS(=O)(=O)Nc2ccc(/C=C3\Oc4c(C(N)=O)cccc4C3=O)cc2)CC1` [Compound 72, (Z)-2-{4-[2-(4-Methylpiperazin-1-yl)ethanesulfonylamino]benzylidene}-3-oxo-2,3-dihydrobenzofuran-7-carboxamide], the “water solubility, result in words” value [2] was “water-soluble”.

`CC1Cc2cc(F)cc(C(N)=O)c2O1` (racemic) [rac-13c, 5-Fluoro-2-methyl-2,3-dihydrobenzofuran-7-carboxamide] gave a fold more potent ([1]; rac-13c vs 13a) of 4 fold.

For `NC(=O)c1cccc2c1O/C(=C\c1ccc(O)c(O)c1)C2=O` [Compound 58, (Z)-2-(3′,4′-Dihydroxybenzylidene)-3-oxo-2,3-dihydrobenzofuran-7-carboxamide], the “fold improvement in potency” value ([1]; 58 vs core 36) was 30 fold.

In the case of `CC1Cc2cc(N)cc(C(N)=O)c2O1` (stereo not shown) [Compound 15, 5-Amino-2-methyl-2,3-dihydrobenzofuran-7-carboxamide], the “PARP-1 inhibition, result in words” value [1] is reported as “inactive”.

In the case of `NC(=O)c1cccc2c1O/C(=C\c1ccc(OCCCN3CCOCC3)cc1)C2=O` [Compound 67, (Z)-2-[4′-(3-Morpholin-4-ylpropoxy)benzylidene]-3-oxo-2,3-dihydrobenzofuran-7-carboxamide], the times more potent ([1]; 67 vs ethyl analogue 65) is reported as about 3 times.

With `CN1CCN(CCOc2ccc(/C=C3\Oc4c(C(N)=O)cccc4C3=O)cc2)CC1` [Compound 66, (Z)-2-{4′-[2-(4-Methylpiperazin-1-yl)ethoxy]benzylidene}-3-oxo-2,3-dihydrobenzofuran-7-carboxamide] the “cytotoxicity, result in words” value [3] was “minimally cytotoxic”, the “water solubility, result in words” value [2] was “water-soluble” and the “cytotoxicity, result in words” value [4] was “selective cytotoxicity; also recorded: selectively killed; also recorded: selectively active”. The “cytotoxicity, result in words” value [5] was “minimally cytotoxic”.

In the case of `CC1Cc2cc([N+](=O)[O-])cc(C(N)=O)c2O1` (stereo not shown) [Compound 14, 2-Methyl-5-nitro-2,3-dihydrobenzofuran-7-carboxamide], the “PARP-1 inhibition, result in words” value [1] is reported as “inactive”.

`NC(=O)c1cccc2c1O/C(=C\c1ccc(OCCN3CCOCC3)cc1)C2=O` [Compound 65, (Z)-2-[4′-(2-Morpholin-4-ylethoxy)benzylidene]-3-oxo-2,3-dihydrobenzofuran-7-carboxamide] gave a fold less potent ([1]; 65 vs 64) of 4 fold.
